Here are results for 10 molecules from ChEMBL document CHEMBL1938363, “Synthesis of dihydrofuran-fused perhydrophenanthrenes having a phenolic hydroxyl group as a novel anti-Alzheimer's disease agent” (Bioorg Med Chem Lett, 2012).

The nature of experiment [1]: Inhibition of amyloid beta (25 to 35)-mediated damage in Sprague-Dawley rat neurons assessed as dendritic extension at 1 uM treated 4 days after amyloid beta-challenge measured after 4 days by immunostaining method. The method in brief:
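Rat cortical neurons were exposed to Aβ for 4 days before the test compounds were added. Dendrite length was quantified after a further 4 days. The vehicle control was 0.1% DMSO given to Aβ-exposed cells, and the normal control was cells without Aβ treatment.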

The nature of experiment [2]: Inhibition of amyloid beta (1 to 42)-mediated damage in Sprague-Dawley rat neurons assessed as dendritic extension at 1 uM administered 3 days after amyloid beta-challenge measured after 5 days by immunostaining method.
A short description of experiment [3]: Inhibition of amyloid beta (1 to 42)-mediated damage in Sprague-Dawley rat neurons assessed as axonal extension at 1 uM treated 3 days after amyloid beta-challenge measured after 5 days by immunostaining method.

Activity calls are given as the source filed them. The calls are words filed in the database; no cut-off is given here.

For `N#C[C@]12CCC3(OCCO3)C3=CO[C@H](Cc4cc(OC(F)(F)F)ccc41)[C@@H]32`, in experiment [1], the inhibition result was “inactive”.
Turning to `N#C[C@]12CCC3(OCCO3)C3=CO[C@H](Cc4cc(OCc5ccccc5)ccc41)[C@@H]32`, the inhibition result in experiment [1] was “inactive”.
Consider `N#C[C@]12CCC3(OCCO3)C3=CO[C@H](Cc4cc(O)ccc41)[C@@H]32`, for which the inhibition entry in experiment [1] and in experiment [2] was “Active” each time.
For `N#C[C@]12CCC3(OCCO3)C3=CO[C@H](Cc4cc(-c5ccccc5)ccc41)[C@@H]32`, in experiment [1], the inhibition entry is “inactive”.
For the molecule `N#C[C@]12CCC3(OCCO3)C3=CO[C@H](Cc4cc(OS(=O)(=O)C(F)(F)F)ccc41)[C@@H]32`, the inhibition result in experiment [1] is “inactive”.
As for `COc1cc2c(cc1O)[C@]1(C#N)CCC3(OCCO3)C3=CO[C@H](C2)[C@@H]31`, the inhibition result in experiment [2] and in experiment [3] was “Active” throughout.
As to `COc1cc2c(cc1O)C[C@H]1OC=C3[C@H]1[C@@]2(C#N)CCC31OCCO1`, the inhibition entry in experiment [2] and in experiment [3] was “Active” in each case.
With `N#C[C@]12CCC3(OCCO3)C3=CO[C@H](Cc4ccc(O)cc41)[C@@H]32`, the inhibition entry in experiment [2] and in experiment [3] was “Active” each time.
As for `N#C[C@]12CCC3(OCCO3)C3=CO[C@H](Cc4cc(OCc5cc(F)cc(F)c5)ccc41)[C@@H]32`, in experiment [1], the inhibition result is “inactive”.
As for `CC(C)[Si](Oc1ccc2c(c1)C[C@H]1OC=C3[C@H]1[C@@]2(C#N)CCC31OCCO1)(C(C)C)C(C)C`, in experiment [1], the inhibition entry was “inactive”.
